Experimental findings from ChEMBL document CHEMBL3232894, “Discovery of AMG 925, a FLT3 and CDK4 dual kinase inhibitor with preferential affinity for the activated state of FLT3” (J Med Chem, 2014) are described below.

Data set [1] concerns the target Cytochrome P450 3A4 (Homo sapiens, UniProt P08684). Description: Inhibition of CYP3A4 (unknown origin). The class given is ADME.
The target in data set [2] is Cyclin-dependent kinase 4/cyclin D1 (Homo sapiens, UniProt P11802). The experiment in a line: Inhibition of CDK4/cyclin D1 (unknown origin) using Rb as substrate after 60 mins by scintillation counting analysis in presence of [r-33P]ATP. In kind it is protein-complex assay.
Cyclin-dependent kinase 4/cyclin D1, sequence (P11802 whole entry): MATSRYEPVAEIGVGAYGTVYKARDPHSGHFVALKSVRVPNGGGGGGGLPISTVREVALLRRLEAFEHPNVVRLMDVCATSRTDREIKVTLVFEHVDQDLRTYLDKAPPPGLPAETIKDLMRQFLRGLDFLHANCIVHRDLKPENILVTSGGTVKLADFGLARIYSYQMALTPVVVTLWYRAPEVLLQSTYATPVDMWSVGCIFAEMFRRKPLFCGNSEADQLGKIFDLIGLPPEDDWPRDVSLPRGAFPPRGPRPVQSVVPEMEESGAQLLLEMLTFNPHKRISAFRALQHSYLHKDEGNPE
Cyclin-dependent kinase 4/cyclin D1, sequence (P24385 whole entry, further chain): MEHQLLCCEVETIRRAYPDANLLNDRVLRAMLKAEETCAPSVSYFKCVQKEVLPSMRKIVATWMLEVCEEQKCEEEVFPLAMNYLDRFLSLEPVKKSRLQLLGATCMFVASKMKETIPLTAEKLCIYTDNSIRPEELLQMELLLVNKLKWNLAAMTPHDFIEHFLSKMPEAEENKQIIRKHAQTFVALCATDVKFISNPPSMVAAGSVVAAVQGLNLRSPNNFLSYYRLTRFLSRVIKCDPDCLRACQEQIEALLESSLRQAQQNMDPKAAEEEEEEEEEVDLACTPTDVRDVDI
Data set [3] has as its target CYP3A4 (Homo sapiens, UniProt P08684). The experiment in a line: Inhibition of CYP3A4 (unknown origin) at 3 uM. The class given is ADME.
For data set [4], the target named is T1, Receptor-type tyrosine-protein kinase FLT3 (Homo sapiens, UniProt P36888).
T1 sequence (P36888 whole entry): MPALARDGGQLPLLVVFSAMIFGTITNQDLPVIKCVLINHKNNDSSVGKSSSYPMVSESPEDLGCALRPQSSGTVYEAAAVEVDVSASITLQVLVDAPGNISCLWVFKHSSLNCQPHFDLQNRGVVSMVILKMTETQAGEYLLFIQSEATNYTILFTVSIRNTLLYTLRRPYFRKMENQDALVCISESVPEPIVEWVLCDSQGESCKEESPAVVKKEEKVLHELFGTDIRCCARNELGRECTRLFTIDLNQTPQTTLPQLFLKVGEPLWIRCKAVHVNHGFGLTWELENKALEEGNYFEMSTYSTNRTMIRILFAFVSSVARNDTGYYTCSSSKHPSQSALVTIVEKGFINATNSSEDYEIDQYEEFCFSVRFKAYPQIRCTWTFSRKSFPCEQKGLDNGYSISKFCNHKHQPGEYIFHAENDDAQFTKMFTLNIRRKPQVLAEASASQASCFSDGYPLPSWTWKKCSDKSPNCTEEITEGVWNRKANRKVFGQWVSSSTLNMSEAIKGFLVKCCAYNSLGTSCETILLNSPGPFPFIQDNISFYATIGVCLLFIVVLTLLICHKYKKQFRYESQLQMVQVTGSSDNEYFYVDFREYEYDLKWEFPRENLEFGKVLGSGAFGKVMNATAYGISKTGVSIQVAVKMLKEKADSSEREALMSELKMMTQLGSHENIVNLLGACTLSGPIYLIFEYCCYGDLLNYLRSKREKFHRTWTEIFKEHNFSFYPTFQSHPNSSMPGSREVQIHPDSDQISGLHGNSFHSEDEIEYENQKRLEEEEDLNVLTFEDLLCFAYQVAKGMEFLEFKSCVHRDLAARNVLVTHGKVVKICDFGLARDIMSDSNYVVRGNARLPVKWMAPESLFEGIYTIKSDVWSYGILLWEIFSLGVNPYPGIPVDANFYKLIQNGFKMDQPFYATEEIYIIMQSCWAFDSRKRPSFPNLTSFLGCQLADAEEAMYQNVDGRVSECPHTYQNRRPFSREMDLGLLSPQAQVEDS
Description: Inhibition of GST-fused human FLT3 cytoplasmic domain (amino acids 564 to 993) using Ulight-JAK1 as substrate after 1 hr by TR-FRET assay. Background: TR-FRET usually uses a lanthanide donor and a delayed reading to cut background.

Data set [5] addresses Cyclin-dependent kinase 1/cyclin B1 (Homo sapiens, UniProt P06493). Description: Inhibition of CDK1/cyclin B (unknown origin) using histone H1 as substrate after 60 mins by scintillation counting analysis in presence of [r-33P]ATP. The class given is protein-complex assay.
A short description of data set [6]: Antiproliferative activity against Rb-negative human MDA-MB-436 cells assessed as incorporation of [3H]thymidine into DNA after 72 hrs by beta-plate counting analysis. In kind it is functional.
In data set [7] the test system is COLO 205. Description: Antiproliferative activity against Rb-positive human COLO205 cells assessed as incorporation of [14C]thymidine into DNA after 72 hrs by beta-plate counting analysis.
Data set [8] has as its system MOLM-13. Description: Antiproliferative activity against human MOLM13 cells harboring FLT3 ITD mutant assessed as incorporation of [3H]thymidine into DNA after 72 hrs by beta-plate counting analysis. In kind it is functional, cell-based.
Data set [9] is described as follows: Clearance in iv dosed rat. The class given is ADME, organism-based. The note with it: in vivo. Summed up: (§1)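 Intravenous and oral (gavage, solution) PK in rat, dog and cynomolgus monkey. The rat vehicle for both routes was water/acetate/tween at pH 4, 96/3/1 (v/v/v). Dog and monkey iv doses used 40% PG aqueous solution at pH 2, and their oral doses used 20% captisol aqueous solution.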

Data set [10] is described as follows: Oral bioavailability in rat. In kind it is ADME, organism-based. The note with it: in vivo. Summed up:
as §1

Bounds are passed on as bounds.

Cytochrome P450 3A4, sequence (P08684 whole entry): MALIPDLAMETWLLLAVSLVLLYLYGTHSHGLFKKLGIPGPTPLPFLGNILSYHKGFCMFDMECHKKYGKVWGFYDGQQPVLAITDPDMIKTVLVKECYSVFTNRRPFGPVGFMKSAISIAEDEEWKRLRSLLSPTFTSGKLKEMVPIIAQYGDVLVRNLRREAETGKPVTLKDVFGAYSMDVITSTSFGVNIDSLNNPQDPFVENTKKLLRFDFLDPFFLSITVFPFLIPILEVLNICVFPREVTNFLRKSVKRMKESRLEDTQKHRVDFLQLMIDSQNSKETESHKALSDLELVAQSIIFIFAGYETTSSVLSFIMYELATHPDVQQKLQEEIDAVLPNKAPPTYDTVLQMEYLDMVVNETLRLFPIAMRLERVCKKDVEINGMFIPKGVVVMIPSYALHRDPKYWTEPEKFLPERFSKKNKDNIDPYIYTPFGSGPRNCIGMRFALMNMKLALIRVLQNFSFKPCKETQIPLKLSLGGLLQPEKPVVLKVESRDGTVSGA
CYP3A4, sequence (P08684 whole entry): as above
Cyclin-dependent kinase 1/cyclin B1, sequence (P06493 whole entry): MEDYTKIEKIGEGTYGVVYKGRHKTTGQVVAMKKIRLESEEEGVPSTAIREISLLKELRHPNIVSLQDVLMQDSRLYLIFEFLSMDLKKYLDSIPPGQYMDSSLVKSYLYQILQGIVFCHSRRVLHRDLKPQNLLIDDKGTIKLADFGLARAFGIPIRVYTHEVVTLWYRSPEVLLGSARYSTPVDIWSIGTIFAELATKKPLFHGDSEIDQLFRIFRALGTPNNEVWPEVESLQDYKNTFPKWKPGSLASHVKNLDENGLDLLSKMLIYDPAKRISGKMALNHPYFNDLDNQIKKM
Cyclin-dependent kinase 1/cyclin B1, sequence (P14635 whole entry, further chain): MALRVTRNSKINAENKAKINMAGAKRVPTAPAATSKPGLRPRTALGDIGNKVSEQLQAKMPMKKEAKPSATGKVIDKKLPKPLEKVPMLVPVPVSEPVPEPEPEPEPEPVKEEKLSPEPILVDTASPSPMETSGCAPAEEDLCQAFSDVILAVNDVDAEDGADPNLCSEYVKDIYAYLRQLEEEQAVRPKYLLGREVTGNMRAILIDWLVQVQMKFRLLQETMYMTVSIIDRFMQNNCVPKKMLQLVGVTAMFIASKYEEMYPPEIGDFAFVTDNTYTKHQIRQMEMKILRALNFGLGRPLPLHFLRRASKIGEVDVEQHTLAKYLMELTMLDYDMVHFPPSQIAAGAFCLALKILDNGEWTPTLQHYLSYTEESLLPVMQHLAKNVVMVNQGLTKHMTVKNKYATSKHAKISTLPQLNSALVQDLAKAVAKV

For the molecule `C[C@H]1CC[C@H](n2c3cnccc3c3cnc(Nc4ccc(N5CCNCC5)cn4)nc32)CC1`, the IC50 (usually the point on the concentration scale where inhibition reaches its midpoint) in [1] is more than 10 µM; in [2], 0.007 µM; in data set [4] it was 0.002 µM; in data set [5], 2.66 µM; in [6], 1.21 µM; in [7], 0.02 µM. Further, in data set [8], the IC50 turned out to be 0.013 µM. Further, at 3 µM the inhibition in data set [3] was 20%.
Consider `C[C@H]1CC[C@H](n2c3cnccc3c3cnc(Nc4ccc(N5CCC(N)CC5)cn4)nc32)CC1`, for which the IC50 in data set [2] is 0.002 µM; in [4], 0.001 µM; in [5], 0.41 µM; in [6] it was 1.2 µM; in [7] it was 0.005 µM; in data set [8] it was 0.008 µM.
As to `c1cc2c3cnc(Nc4ccc(N5CCNCC5)cn4)nc3n(C3CCCCC3)c2cn1`, the IC50 in [2] turned out to be 0.005 µM; in data set [4], 0.002 µM; in [5] it was 6.53 µM; in [6] it was 0.54 µM; in data set [7], 0.032 µM. For the same molecule, at 3 µM the inhibition in data set [3] was 82%.
Take `Fc1nccc2c3cnc(Nc4ccc(N5CCNCC5)cn4)nc3n(C3CCCC3)c12`: the half-inhibitory concentration (IC50) in [1] is more than 10 µM; in data set [2] it was 0.003 µM; in [4], 0.011 µM; in [5], 7.56 µM; in data set [6], 2.61 µM; in data set [7], 0.052 µM. Also, the concentration for half-maximal inhibition (IC50) in data set [8] came out at 0.021 µM. The inhibition (usually the relative decrease from the control value, in per cent) at 3 µM in [3] was less than 10%. Moreover, the clearance (as a rule, the rate of elimination divided by the concentration) in data set [9] is 35 mL/min/kg.
Take `C[C@H]1CC[C@H](n2c3cnccc3c3cnc(Nc4ccc(N5CCNCC5)nc4)nc32)CC1`: the IC50 in data set [2] stood at 0.003 µM; in data set [4], 0.0003 µM; in [5], 0.024 µM; in data set [6], 0.038 µM; in data set [7], 0.007 µM; in data set [8], 0.005 µM.
In the case of `CC1(C)CCCC(n2c3cnccc3c3cnc(Nc4ccc(N5CCNCC5)cn4)nc32)C1` (stereo unspecified), the IC50 in [2] is 0.003 µM; in [4] it was 0.003 µM; in data set [5], 2.96 µM; in data set [6], 1.62 µM; in [7], 0.033 µM; in [8], 0.01 µM. Moreover, in [3], the inhibition at 3 µM was 90%.
As for `N#Cc1nccc2c3cnc(Nc4ccc(N5CCNCC5)cn4)nc3n(C3CCCC3)c12`, the IC50 in data set [2] came out at 0.027 µM; in data set [4] it was 0.046 µM; in [5] it was 30 µM; in data set [6] it was 1.38 µM; in data set [7], 0.35 µM; in data set [8], 0.062 µM.
Take `COc1nc(Nc2ncc3c4ccncc4n([C@H]4CC[C@H](C)CC4)c3n2)ccc1N1CCC2(CCC(=O)N2)CC1`: the IC50 in [2] turned out to be 0.013 µM; in [4], 0.0006 µM; in data set [5], 1.06 µM; in [6], 7.5 µM; in data set [7], 0.044 µM; in [8], 0.004 µM. The molecule also showed a clearance in data set [9] of 15.2 mL/min/kg. Besides, the bioavailability (usually dose-corrected exposure relative to a reference, in per cent) in [10] was determined as 65%.
For the molecule `C[C@@H](CO)n1c2cnccc2c2cnc(Nc3ccc(N4CCNCC4)cn3)nc21`, the 50% inhibitory concentration (IC50) in data set [1] is more than 10 µM; in data set [2], 0.04 µM; in data set [4] it was 0.043 µM; in [5] it was 12.8 µM; in [6], 30 µM; in data set [7], 1.24 µM. The molecule also showed an inhibition at 3 µM in data set [3] of 17%.
For `O=c1[nH]ccc2c3cnc(Nc4ccc(N5CCNCC5)cn4)nc3n(C3CCCC3)c12`, the IC50 turned out to be 0.005 µM in data set [2]; 0.017 µM in [4]; 10 µM in data set [5]; 2.1 µM in data set [6]; 0.12 µM in data set [7]; 0.005 µM in data set [8]. The molecule further displayed an inhibition at 3 µM in [3] of 18%.
Take `Cc1nccc2c3cnc(Nc4ccc(N5CCNCC5)cn4)nc3n(C3CCCC3)c12`: the IC50 in [1] is more than 10 µM; in data set [2], 0.02 µM; in data set [4] it was 0.022 µM; in data set [5], 2.26 µM; in data set [6] it was 3.42 µM; in data set [7] it was 0.28 µM. Further, the IC50 in data set [8] turned out to be 0.005 µM. This molecule had an inhibition at 3 µM in data set [3] of less than 10%.
On to `CC1CCC(n2c3cnccc3c3cnc(Nc4ccc(N5CCNCC5)cn4)nc32)CC1` (mixture of isomers), for which the IC50 in [2] was 0.001 µM; in [4], 0.002 µM; in [5], 5.2 µM; in data set [6], 1.02 µM; in [7] it was 0.055 µM. For the same molecule, the inhibition at 3 µM in data set [3] came to 46%.
Regarding `c1cc2c3cnc(Nc4ccc(N5CCNCC5)cn4)nc3n(C3CCCC3)c2cn1`, the IC50 is 0.55 µM in data set [1]; 0.003 µM in data set [2]; 0.014 µM in data set [4]; 3 µM in [5]; 1.76 µM in [6]; 0.025 µM in [7]. In addition, the half-maximal inhibitory concentration (IC50) in data set [8] stood at 0.005 µM. The inhibition at 3 µM in data set [3] was 90%. This molecule gave a clearance in [9] of 16.3 mL/min/kg. Moreover, the bioavailability in [10] was found to be 9.4%.
On to `C[C@H]1CC[C@H](n2c3cnccc3c3cnc(Nc4ccc(N5CCNCC5)nn4)nc32)CC1`, for which the half-inhibitory concentration (IC50) in data set [2] is 0.002 µM; in [4], 0.006 µM; in [5] it was 1.53 µM; in data set [6] it was 1.01 µM; in [7] it was 0.022 µM; in data set [8], 0.013 µM. For the same molecule, in data set [9], the clearance is 5.83 mL/min/kg. Besides, the bioavailability in data set [10] worked out at 11%.
Regarding `CN(C)C1CCN(c2ccc(Nc3ncc4c5ccncc5n([C@H]5CC[C@H](C)CC5)c4n3)nc2)CC1`, the half-inhibitory concentration (IC50) in [2] stood at 0.002 µM; in [4], 0.002 µM; in data set [5], 3.29 µM; in [6], 1.25 µM; in data set [7], 0.01 µM; in [8], 0.01 µM. For the same molecule, the clearance in data set [9] is 35 mL/min/kg. This molecule yielded a bioavailability in data set [10] of 44%.
In the case of `CC1(C)CCC(n2c3cnccc3c3cnc(Nc4ccc(N5CCNCC5)cn4)nc32)CC1`, the IC50 came out at 9.5 µM in [1]; 0.001 µM in data set [2]; 0.017 µM in [4]; 2.91 µM in data set [5]; 2.01 µM in data set [6]; 0.028 µM in data set [7]. Moreover, the IC50 in [8] stood at 0.035 µM. Also, at 3 µM the inhibition in data set [3] was 51%.
Regarding `c1cc2c3cnc(Nc4ccc(N5CCNCC5)cn4)nc3n(C3CCCC3)c2nn1`, the IC50 was more than 10 µM in data set [1]; 0.051 µM in [2]; 0.095 µM in data set [4]; 4.78 µM in data set [5]; 7.05 µM in [6]; 0.051 µM in data set [7]. Besides, the inhibition at 3 µM in [3] is less than 10%. This molecule gave a clearance in data set [9] of 93.3 mL/min/kg.
As for `CS(=O)(=O)CC1CCN(c2ccc(Nc3ncc4c5ccncc5n([C@H]5CC[C@H](C)CC5)c4n3)nn2)CC1`, the IC50 in [2] was 0.009 µM; in [4], 0.008 µM; in data set [5], 3.97 µM; in data set [6] it was 10 µM; in data set [7] it was 0.019 µM; in [8], 0.03 µM. In [9], this molecule showed a clearance of 3.33 mL/min/kg. This molecule returned a bioavailability in data set [10] of 23%.
Take `O[C@H]1CC[C@H](n2c3cnccc3c3cnc(Nc4ccc(N5CCNCC5)cn4)nc32)CC1`: the IC50 in data set [2] turned out to be 0.003 µM; in data set [4], 0.005 µM; in data set [5], 3.41 µM; in data set [6], 2.61 µM; in data set [7] it was 0.066 µM; in data set [8], 0.025 µM. Besides, at 3 µM the inhibition in data set [3] was 70%.
